A selection: hits, their analogues and other compounds. The true share with any hit is near 2.3%.
DDE Tn6 FP inh = disrupts Tn6 cyclic peptide binding to fibrin D-Dimer-E complex | hit rate 0.21% among 370,000 | AID 720509 | Fibrin DD(E) TRITC-Tn6 fluorescence polarization displacement | P02675 | inhibition, % at 8.3 µM;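 active = inhibition above a per-campaign cutoff: mean of compounds within control limits plus 3 SD, cut at about 15% in these data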
ADAM10 inh = inhibits human ADAM10. inhibition, % at 7 µM. hit rate 0.62% among 370,000. O14672. recombinant ADAM10, EDANS/DABCYL FRET peptide cleavage, 3 h. AID 720582;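 active = inhibition above a per-campaign cutoff equal to the mean of compounds falling between control-based bounds plus 3 SD, cut at about 20% in these data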
PLC-gamma1 inh = PLC-gamma1 (human) inhibition, primary screen; purified PLC-gamma1, fluorogenic substrate, fluorescence; inhibition, % at 12.2 µM; hit rate 0.84% among 370,000; AID 720700; in the data active = inhibition above about 9.5%
DDE Tn7 FP inh = DD(E)-Tn7 binding inhibition, primary FP screen; FP displacement of FITC-Tn7 peptide from fibrin DD(E); 0% = median of compound wells per plate; AID 720508; hit rate 0.13% among 370,000; inhibition, % at 8.3 µM;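 active = inhibition above the mean of compounds falling within the control limits plus 3 SD of them, cut at about 14% in these data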
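Assay system: human fibrin DD(E). Input: DD(E) 2 µM final. Medium: Tris buffer with calcium and detergent, pH 7.8. Compound dosing: single point at 8.3 µM. Timing: 10 min plus 3 h, room temperature. Technique: fluorescence polarization of the labelled Tn7 tracer. Read-out: percent inhibition. Replicates: singlicate testing.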
ADAM17 inh = inhibitors of human ADAM17. P78536. recombinant ADAM17, EDANS/DABCYL FRET peptide cleavage. inhibition, % at 6.95 µM. hit rate 0.83% among 370,000;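 active = inhibition above the mean of compounds lying between control limits plus 3 SD, set per campaign, cut at about 8.5% in these data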
PLC-beta3 inh = inhibitors of human phospholipase C beta3; Purified PLC-beta3, fluorogenic substrate, fluorescence; AID 720704; inhibition, % at 12.2 µM; Q01970; hit rate 0.18% among 370,000; in the data active = inhibition above about 11%
DDE Tn7 confirm = DD(E)-Tn7 binding inhibition, FP confirmation; hit rate 5% among 460; inhibition, % at 8.3 µM; shares compounds with DDE Tn7 FP inh; FP displacement of TRITC-Tn7 peptide from DD(E); 0% set at plate's compound-well median;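 active = inhibition above the campaign cutoff, the mean of compounds within control limits plus 3 SD, cut at about 14% in these data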;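 note: displacers lower polarization since freed probe rises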
Tn7 DDE ctr = counter-screen hit for Tn7 peptide-fibrin DD(E) binding disruption; inhibition, % at 8.3 µM; TRITC-Tn7 probe displacement, fluorescence polarization; shares compounds with DDE Tn7 FP inh; hit rate 3% among 460;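 active = inhibition above the cutoff, the mean of compounds lying between the control bounds plus 3 SD of those compounds, cut at about 17% in these data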
Large screens that a line does not name were inactive (follow-up assays come after a bar, where shown).

CCOC(=O)C1=C(C)Nc2ccccc2N/C1=N\S(=O)(=O)c1cccc(Cl)c1	DDE Tn7 FP inh 15.7 | DDE Tn7 confirm inactive | Tn7 DDE ctr inactive
CCC(C)NS(=O)(=O)c1ccc2[nH]c(=O)oc2c1 (centres undefined)	none
COc1ccc(C2C(C(=O)Nc3cc(OC)c(OC)c(OC)c3)CCC(=O)N2c2ccc(OC)cc2)cc1 (centres undefined)	none
O=C(c1ccc(Oc2ccc(C(F)(F)F)cc2[N+](=O)[O-])cc1)N1CCOCC1	none
Cc1cccc(NC(=O)c2ccc(C(=O)c3ccccc3)cc2)n1	DDE Tn7 FP inh 20 | DDE Tn7 confirm inactive | Tn7 DDE ctr inactive
COc1ccc(C(=O)N2CCN(c3ccc(NC(=O)c4ccco4)cc3)CC2)cc1	DDE Tn7 FP inh 14.4 | DDE Tn7 confirm inactive | Tn7 DDE ctr inactive
CC[C@@]12C(=O)N(c3ccc(OC)cc3)C(=O)N1[C@H](c1ccc(Cl)cc1)[C@@H]1C(=O)N(C3CCCCC3)C(=O)[C@@H]12	DDE Tn7 FP inh 16 | DDE Tn7 confirm inactive | Tn7 DDE ctr inactive
COc1ccccc1OCC(=O)N1CCN(c2ccccc2OC)CC1	DDE Tn7 FP inh 19.3 | DDE Tn7 confirm inactive | Tn7 DDE ctr inactive
CCN1CCCCC(NC(=O)c2ccccc2)C1=O (centres undefined)	none
Cn1nnnc1Sc1ncnc2scc(-c3ccccc3C(F)(F)F)c12	none
COc1ccc(-c2ccc(C(=O)NC3CCCCC3)c3occc23)c(C)c1	DDE Tn7 FP inh 15.8 | DDE Tn7 confirm inactive | Tn7 DDE ctr inactive
O=C(Nc1cccc(Cl)c1)N1CCCC1	DDE Tn7 FP inh 14.1 | DDE Tn7 confirm inactive | Tn7 DDE ctr inactive
CCN(CC)C(=O)Cn1nc(Cc2ccncc2)c2ccccc2c1=O	none
COCCn1c2nc(=O)n(-c3ccccc3)c(=O)c-2nc2ccccc21	DDE Tn7 FP inh 51 | DDE Tn7 confirm 26 | Tn7 DDE ctr inactive
Cn1cc(C(=O)N/N=C/c2ccc3c(c2)OCO3)c2ccccc21	none
NC(=O)C1CCN(C(=S)NCc2ccc3c(c2)OCO3)CC1	DDE Tn7 FP inh 15 | DDE Tn7 confirm inactive | Tn7 DDE ctr inactive
c1ccc(N=Nc2ccc3cccccc2-3)cc1	none
O=[N+]([O-])c1ccc(CP(=O)(c2ccccc2)c2ccccc2)cc1	DDE Tn7 FP inh 14 | DDE Tn7 confirm inactive | Tn7 DDE ctr inactive
O=C(CSc1nnc(-c2cccs2)o1)Nc1cccc2ccccc12	none
CCc1ccccc1NC(=S)NC1CC2CCC(C1)N2Cc1ccc(F)cc1 (centres undefined)	DDE Tn7 FP inh 14.2 | DDE Tn7 confirm inactive | Tn7 DDE ctr inactive
Cc1ccc(/C=N/N2C(=O)C3C(C2=O)C2C=CC3C23CC3)o1 (centres undefined)	DDE Tn7 FP inh 13.8 | DDE Tn7 confirm inactive | Tn7 DDE ctr inactive
CCN(C(=O)COC(=O)c1cc(Cl)ccc1OC)c1c(N)n(Cc2ccccc2)c(=O)[nH]c1=O	DDE Tn7 FP inh 14 | DDE Tn7 confirm inactive | Tn7 DDE ctr inactive
COc1ccc(NS(=O)(=O)c2ccc3c(c2)NC(=O)C(C)S3)cc1 (centres undefined)	DDE Tn7 FP inh 14 | DDE Tn7 confirm inactive | Tn7 DDE ctr inactive
Cc1[nH]c2ccccc2c1/C=N/NC(N)=S	none
O=C(C(=Cc1ccccc1)c1ccccc1)c1ccccc1	DDE Tn7 FP inh 16.1 | DDE Tn7 confirm inactive | Tn7 DDE ctr inactive
COCCNC(=O)COC(=O)c1ccc(S(=O)(=O)N2CCOCC2)cc1	DDE Tn7 FP inh 16.2 | DDE Tn7 confirm inactive | Tn7 DDE ctr inactive
COc1ccccc1N1CCN(C(=O)c2oc3ccc(F)cc3c2C)CC1	DDE Tn7 FP inh 15.9 | DDE Tn7 confirm inactive | Tn7 DDE ctr inactive
COc1ccc(S[C@]2(C(=O)N3CCN(C(C)=O)CC3)CC(=O)N(S(=O)(=O)c3ccc(F)cc3)[C@@H]2c2ccc(OC)cc2)cc1	none

Screening data (PubChem)
